From ChEMBL document CHEMBL1140091, “2-aminothienopyridazines as novel adenosine A1 receptor allosteric modulators and antagonists” (J Med Chem, 2008) come the findings set out here.

The target of assay [1] is T1, Adenosine receptor A1 (Homo sapiens) (UniProt P30542).
T1 sequence (whole entry): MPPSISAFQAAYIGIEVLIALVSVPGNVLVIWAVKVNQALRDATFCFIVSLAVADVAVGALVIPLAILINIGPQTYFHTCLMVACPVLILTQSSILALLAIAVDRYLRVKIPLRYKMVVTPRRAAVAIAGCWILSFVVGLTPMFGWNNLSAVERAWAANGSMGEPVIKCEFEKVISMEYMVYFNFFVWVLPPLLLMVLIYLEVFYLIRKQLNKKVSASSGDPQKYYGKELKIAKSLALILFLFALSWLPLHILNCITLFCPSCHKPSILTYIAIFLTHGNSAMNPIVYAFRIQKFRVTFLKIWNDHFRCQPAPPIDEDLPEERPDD
Nature of the assay: Modulation of human adenosine A1 receptor expressed in CHO-K1 cells assessed as stabilization of [125I]ABA-receptor-G protein ternary complex at 50 uM by dissociation kinetic assay. Format: cell-based. Summed up: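 CHO-K1 membranes with human A1AR (10 µg) equilibrated 90 min at room temperature with 0.5 nM [125I]-ABA in 10 mM HEPES pH 7.2, 0.5 mM MgCl2, 1 U/mL ADA. Modulator (0.1-50 µM final) added for 30 min. Dissociation started with 100 µM BW-1433 plus 25 µM GTPγS for 10 min, then filtration and counting. K-score = 100×(B−Bo)/(Beq−Bo); n = 3. EC50 from variable-slope sigmoidal fit.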

Assay [2] concerns the target T2, Adenosine receptor A1 (Homo sapiens, UniProt P30542).
T2 sequence (P30542 whole entry): T1 sequence (whole entry)
Nature of the assay: Modulation of human adenosine A1 receptor expressed in CHO-K1 cells assessed as allosteric effect on [125I]ABA dissociation. Format: cell-based.

In assay [3] the target is T1, Adenosine receptor A1 (Homo sapiens). The assay can be described thus: Displacement of [3H]CPX from human adenosine A1 receptor expressed in CHO-K1 cells at 50 uM. Format: cell-based. Summed up:
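Incubated with 2 nM [3H]CPX and 50 µM modulator (final) for 90 min at room temperature. Nonspecific binding defined with 100 µM NECA. Filtration and scintillation counting; triplicate, given as % inhibition versus control.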
On the technique in general: In a radioligand displacement assay an active substance lowers the binding of a labelled ligand.

Assay [4] has the same target. Nature of the assay: (§1) Antagonist activity at human adenosine A1 receptor expressed in FlpIn-CHO cells assessed as inhibition of R-PIA-mediated ERK1/2 phosphorylation. Format: functional, cell-based.
The target of assay [5] is T2, Adenosine receptor A1. The assay is described as §1. Format: functional, cell-based. To be noted: read-out: pA2 (converted).
For assay [6], the target named is T2, Adenosine receptor A1. Nature of the assay: Antagonist activity at human adenosine A1 receptor assessed as inhibition of R-PIA-mediated [35S]GTPgammaS binding to G protein. Format: functional. Particulars: read-out: pA2 (converted). The method, boiled down: (§2)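 Membranes (15 µg) from CHO FlpIn cells stably expressing human A1AR. Preincubated 60 min at 30 °C in 10 mM HEPES, 100 mM NaCl, 10 mM MgCl2, pH 7.4, with 10 µM GDP, R-PIA (0.01 nM - 1 µM) ± increasing modulator concentrations. [35S]GTPγS (100 pM) then added for another 30 min at 30 °C. Filtration and scintillation counting; three experiments in duplicate.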
In general terms: Binding of GTPγS marks nucleotide exchange on a G protein.

Assay [7] addresses T1, Adenosine receptor A1 (Homo sapiens). Nature of the assay: Inverse agonist activity at human adenosine A1 receptor assessed as reduction of inhibition of R-PIA-mediated [35S]GTPgammaS binding to G protein. Format: functional. The method, boiled down: as §2
Assay [8] addresses T2, Adenosine receptor A1. Nature of the assay: Antagonist activity at human adenosine A1 receptor expressed in CHO-K1 cells assessed as reduction of [3H]CCPA specific equilibrium binding. Format: cell-based.

As usually defined, the EC50 is the concentration at which the effect is half-maximal. By inhibition is commonly meant the percentage by which the read-out fell short of the control. Usually Ki stands for the equilibrium dissociation constant of an inhibitor or competing ligand from its target.

Structures are written as SMILES. “And” between values parts separate entries of the source, which are not always exact repeats. Identical values can stand only once. The source made the active and inactive calls. The calls are words filed in the database; no cut-off is given here. Bounds are passed on as bounds.

Turning to `Nc1nccnc1C(=O)N/N=C/c1ccco1`, the Activity in assay [1] was under 5%.

As to `CCOC(=O)c1nn(-c2ccc(C(F)(F)F)cc2)c(=O)c2c(N)scc12`, in assay [1], the Activity turned out to be 81%. The concentration giving a half-maximal response (EC50) on Adenosine receptor A1 [2] was 8.4 µM. The inhibition in assay [3] was 77.2%. In addition, in assay [4], the outcome was inactive.

In the case of `CCOC(=O)c1nn(-c2cccc(Cl)c2)c(=O)c2c(N)scc12`, the Activity was 69.2% in assay [1] and “Dose-dependent effect” in assay [7]. Also, at Adenosine receptor A1 [2], the concentration giving a half-maximal response (EC50) amounted to 5.7 µM. The inhibition in assay [3] was 100%. Also, the figures for the Kb at Adenosine receptor A1 [5] and on Adenosine receptor A1 [6] were 0.002 µM and 0.00794 µM, respectively. On Adenosine receptor A1 [8], the Ki is 0.00575 µM.

On to `Nc1nccnc1C(=O)N/N=C/c1ccc(Cl)cc1`, for which, in assay [1], the Activity was under 5%.

As for `CCOC(=O)c1nn(-c2ccc(OC(C)=O)cc2)c(=O)c2c(N)scc12`, the Activity in assay [1] was found to be 66.6%. The EC50 on Adenosine receptor A1 [2] came out at 2.5 µM. In assay [3], this molecule had an inhibition of 48.9%. Moreover, the Kb on Adenosine receptor A1 [5] is 0.0398 µM.

In the case of `NNC(=O)c1nccnc1N`, the Activity in assay [1] is under 5%.

`Cc1sc(N)c(C(=O)c2cccs2)c1C`: the Activity in assay [1] turned out to be 33.2%. Moreover, the EC50 on Adenosine receptor A1 [2] turned out to be 11.2 µM. In assay [3], this molecule returned an inhibition of 50.3%. For the same molecule, the outcome in assay [4] was inactive.

As to `COc1ccc(-n2nc(C(=O)OC(C)(C)C)c3csc(N)c3c2=O)cc1`, the Activity in assay [1] was determined as 5%.

For the molecule `CCOC(=O)c1cnc(SCC(=O)c2cc(Cl)c(Cl)s2)nc1N`, the Activity in assay [1] amounted to 11%.

`NC(=O)c1nnc2ccccc2c1N`: the Activity in assay [1] was under 5%.

In the case of `CCOC(=O)c1nn(-c2ccccc2)c(=O)c2c(N)scc12`, the Activity in assay [1] was 60.4%. Further, on Adenosine receptor A1 [2], the EC50 was determined as 13.6 µM. This molecule also gave an inhibition in assay [3] of 22.8%. Also, the Kb on Adenosine receptor A1 [5] was 0.0158 µM.

For the molecule `NC(=O)c1ncccc1C(=O)O`, in assay [1], the Activity is under 5%.

Consider `Nc1ccc(Cl)cc1C(=O)NCc1ccccn1`, for which the Activity in assay [1] is under 5%.

On to `Nc1c2c(=O)cc(-c3ccccc3)[nH]c2nn1-c1ccccc1`, for which the Activity in assay [1] was under 5%.

Regarding `CCOC(=O)c1nn(-c2ccc(OS(=O)(=O)C(F)(F)F)cc2)c(=O)c2c(N)scc12`, the Activity in assay [1] is 68.5%. For the same molecule, the EC50 on Adenosine receptor A1 [2] stood at 4.9 µM. This molecule also displayed an inhibition in assay [3] of 21.5%. In assay [4], the outcome was inactive.

As to `CCOC(=O)c1nn(-c2ccc(I)cc2)c(=O)c2c(N)scc12`, the Activity in assay [1] stood at 65.4%. In addition, at Adenosine receptor A1 [2], the 50% effective concentration (EC50) was found to be 7.1 µM. Moreover, in assay [3], the inhibition came out at 100%. Besides, at Adenosine receptor A1 [5], the Kb is 0.0794 µM.

For the molecule `Nc1nccnc1C(=O)N/N=C/c1ccc(C(F)(F)F)cc1`, in assay [1], the Activity was under 5%.

On to `NC(=O)c1nnn(Cc2ccc(Cl)cc2)c1N`, for which, in assay [1], the Activity is under 5%.

Turning to `Nc1ccccc1C(=O)NNc1ccccc1Cl`, the Activity in assay [1] is under 5%.

In the case of `CCOC(=O)c1nn(-c2ccc([N+](=O)[O-])cc2)c(=O)c2c(N)scc12`, the Activity in assay [1] came out at 19.6%. For the same molecule, on Adenosine receptor A1 [2], the concentration for a half-maximal effect (EC50) turned out to be 13 µM. The molecule also yielded an inhibition in assay [3] of 73.4%. Further, the result in assay [4] was inactive.

Turning to `Nc1nccnc1C(=O)NNS(=O)(=O)c1ccc(Cl)cc1`, the Activity in assay [1] was under 5%.

In the case of `Cc1nc2ccccc2c(C(=O)O)c1N`, in assay [1], the Activity is under 5%.

For the molecule `CCOC(=O)c1nn(-c2ccc(C(C)(C)C)cc2)c(=O)c2c(N)scc12`, the Activity in assay [1] turned out to be 59%. The EC50 on Adenosine receptor A1 [2] was 9.75 µM. In assay [3], this molecule displayed an inhibition of 23%. In addition, in assay [4], the result was inactive.

Take `CCOC(=O)c1cnn(C)c1N`: in assay [1], the Activity is under 5%.

In the case of `Nc1ccc(Cl)cc1C(=O)NCc1ccncc1`, in assay [1], the Activity was under 5%.

With `Nc1cc(Cl)ccc1C(=O)N1CCSCC1`, the Activity in assay [1] worked out at 6%.

For `NC(=O)c1cc(Cl)c(Cl)cc1C(N)=O`, the Activity in assay [1] is under 5%.

Take `Cc1nn(-c2ccccc2)c2nc(N)c(C(N)=O)cc12`: in assay [1], the Activity was under 5%.

Take `Nc1ccccc1C(=O)NC1CCCCNC1=O` (stereo not drawn): in assay [1], the Activity is under 5%.

Turning to `CCOC(=O)c1c(C)nsc1N`, the Activity in assay [1] was under 5%.

On to `CCOC(=O)c1nn(-c2cccc(C(F)(F)F)c2)c(=O)c2c(N)scc12`, for which the Activity in assay [1] came out at 66.1%. Also, the half-maximal effective concentration (EC50) on Adenosine receptor A1 [2] is 2.7 µM. In addition, in assay [3], the inhibition amounted to 32%. Further, the outcome in assay [4] was inactive.

With `Cc1c(C(=O)Nc2ccccc2)sc(N)c1C(N)=O`, the Activity in assay [1] was 80.3% and 80%. Also, the EC50 at Adenosine receptor A1 [2] was determined as 3.95 µM. In assay [3], this molecule displayed an inhibition of 32.3%. Also, the outcome in assay [4] was inactive.

As to `CCOC(=O)c1cn[nH]c1N`, in assay [1], the Activity is under 5%.

As to `CCOC(=O)c1nn(-c2ccc(O)cc2)c(=O)c2c(N)scc12`, the Activity in assay [1] was 75.9%. Further, the EC50 at Adenosine receptor A1 [2] came to 7.1 µM. In assay [3], this molecule showed an inhibition of 65.8%. Moreover, the Kb at Adenosine receptor A1 [5] was 0.0398 µM.

Turning to `CSc1nc(C(N)=O)c(N)s1`, the Activity in assay [1] was under 5%.

For the molecule `Nc1ccccc1C(=O)N/N=C/c1ccc2c(c1)OCO2`, the Activity in assay [1] was under 5%.

For the molecule `Nc1[nH]nc2[nH]c(-c3ccccc3)cc(=O)c12`, the Activity in assay [1] is under 5%.

As for `COc1cccc(-c2cc3c(c(N)c2C#N)c(=O)oc2ccccc23)c1`, the Activity in assay [1] is under 5%.

For `COc1ccc(-n2nc(C(=O)O)c3csc(N)c3c2=O)cc1`, in assay [1], the Activity was determined as 55.8%. Further, on Adenosine receptor A1 [2], the EC50 stood at 2.6 µM. The molecule further had an inhibition in assay [3] of 29.5%. Besides, the outcome in assay [4] was inactive.

`CCOC(=O)c1nn(-c2ccc(OC)cc2)c(=O)c2c(N)scc12`: the Activity in assay [1] was found to be 68.6%. Also, the half-maximal effective concentration (EC50) on Adenosine receptor A1 [2] came to 4.3 µM. The molecule further yielded an inhibition in assay [3] of 92.5%. The Kb on Adenosine receptor A1 [5] was 0.2 µM.

Turning to `NC(=O)c1nnn(Cc2ccc(F)cc2)c1N`, the Activity in assay [1] was under 5%.

Consider `Nc1scc2c(C(=O)O)nn(-c3ccccc3)c(=O)c12`, for which the 50% effective concentration (EC50) at Adenosine receptor A1 [2] was found to be 9.8 µM.

In the case of `CCOC(=O)c1c(N)sc2c1-c1ccccc1C2`, the Activity in assay [1] is under 5%.
